Columns and labels:
THP-1 cells = assay: Cellular uptake and metabolism of α-MG; format: in vitro ADME, human; conditions: 24 h after addition of α-MG, control cultures; nd: not detected
How it was run: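 THP-1 monocytes were differentiated with 100 nM PMA for 48 h, then exposed 24 h to 5.2 μM compound (DMSO stock into 10% FBS medium). Activated cultures were pre-exposed to 5 ng/mL LPS for 4 h and washed with PBS. Spent medium and cells were collected separately, extracted and analysed by RP-HPLC for free and glucuronidated/sulfated xanthones. Amounts are % of initial compound; mean ± SD, n ≥ 5.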

HepG2 cells = assay: Cellular uptake and metabolism of α-MG; format: in vitro ADME, human; conditions: 24 h after addition of α-MG, control cultures; nd: not detected
How it was run: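 HepG2 monolayers, 2 days post-confluence, received 9.0 μM compound as a DMSO stock added to 10% FBS medium for 24 h. Activated cultures had 10 ng/mL TNF-α for 4 h and a PBS wash first. Medium and cells were collected separately, extracted and analysed by RP-HPLC for free and glucuronidated/sulfated xanthones. Quantification used retention time, UV spectrum and five-point standard curves, as % of initial amount; mean ± SD, n ≥ 5.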

Caco-2 cells = assay: Cellular uptake, metabolism and transport of α-MG on Transwell inserts; format: in vitro ADME, human; conditions: 24 h after addition of α-MG, control cultures; nd: not detected
How it was run: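 Caco-2 cells were differentiated 21–25 days post-confluence on Transwell inserts. Compound (12 μM) in Tween 40 micelles was added apically for 24 h. Activated cultures had 5 ng/mL IL-1β for 4 h, then a PBS wash. Apical medium, basolateral medium and cell monolayer were collected separately and analysed by RP-HPLC for free and conjugated xanthones. Amounts are % of initial compound; mean ± SD, n ≥ 5.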

[1] = tested on: LPS-induced production of NO in RAW 264.7 cells; assay: LPS-induced production of NO; format: cell-based, murine; conditions: Mus musculus, RAW264.7, read-out: inhibition of LPS-induced production of NO
How it was run: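 RAW 264.7 cells, 2 days post-confluence, were pretreated 2 h with compound (DMSO stock into 10% FBS medium). They were then stimulated 16 h with 5 ng/mL E. coli O111:B4 LPS. NO production was estimated as medium nitrite by the Griess reaction.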

In the case of COc1c(O)cc2oc3cc(O)c(CC=C(C)C)c(O)c3c(=O)c2c1CCC(C)(C)O [garcinone D], the “intracellular xanthone, THP-1” value (THP-1 cells) is reported as 66 ± 2 pmol/dish.
In the case of COc1c(O)cc2oc3cc4c(c(O)c3c(=O)c2c1CC=C(C)C)C=CC(C)(C)O4 [9-hydroxycalabaxanthone], the “intracellular xanthone, HepG2” value (HepG2 cells) is reported as 44 ± 5 pmol/dish and the “intracellular xanthone, Caco-2” value (Caco-2 cells) is reported as 100 ± 17 pmol/dish.
Compound COC(=O)[C@@H](N)CCCNC(N)=N[N+](=O)[O-] [L-NAME, reference compound] has an inhibition at 200 µM [1] of 30%.

— article PMC3793015 (Journal of agricultural and food chemistry, 2013)
